Key:
MV4-11 [1] = test: Antiproliferative activity against human MV4-11 cells assessed as growth inhibition after 72 hrs by resazurin assay; type: functional
How it was run: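 MV4-11 cells kept at 37 °C with 5% CO2 in ATCC-recommended medium plus 10% FBS. In-house resazurin viability assay after 72 h exposure. GI50 reported as mean ± standard deviation from at least two replicates.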

[2] = target: Glycogen synthase kinase-3 alpha (Homo sapiens) (UniProt P49840); test: Inhibition of GSK3alpha (unknown origin) assessed as residual activity at 1 uM relative to control
Chain of Glycogen synthase kinase-3 alpha (Homo sapiens) (P49840 2-483 limits assumed): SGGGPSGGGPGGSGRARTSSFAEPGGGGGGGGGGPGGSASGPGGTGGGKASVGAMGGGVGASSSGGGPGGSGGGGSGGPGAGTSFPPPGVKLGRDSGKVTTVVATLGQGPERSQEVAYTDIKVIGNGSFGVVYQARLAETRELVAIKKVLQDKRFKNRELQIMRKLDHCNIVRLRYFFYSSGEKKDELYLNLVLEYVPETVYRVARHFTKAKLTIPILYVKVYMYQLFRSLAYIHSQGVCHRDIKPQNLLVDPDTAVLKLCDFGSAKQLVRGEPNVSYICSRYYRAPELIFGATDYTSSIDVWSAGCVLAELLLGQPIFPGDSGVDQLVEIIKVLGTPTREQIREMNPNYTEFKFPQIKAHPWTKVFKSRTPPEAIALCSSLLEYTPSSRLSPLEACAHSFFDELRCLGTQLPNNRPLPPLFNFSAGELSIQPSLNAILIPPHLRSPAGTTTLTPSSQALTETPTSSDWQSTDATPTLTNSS

[3] = target: Cyclin-dependent kinase 1/cyclin B1 (Homo sapiens) (UniProt P06493+P14635); test: Inhibition of CDK1/Cyclin B (unknown origin) assessed as residual activity at 1 uM relative to control; type: protein-complex assay
Chain of Cyclin-dependent kinase 1/cyclin B1 (Homo sapiens) (P06493 whole entry, looked up): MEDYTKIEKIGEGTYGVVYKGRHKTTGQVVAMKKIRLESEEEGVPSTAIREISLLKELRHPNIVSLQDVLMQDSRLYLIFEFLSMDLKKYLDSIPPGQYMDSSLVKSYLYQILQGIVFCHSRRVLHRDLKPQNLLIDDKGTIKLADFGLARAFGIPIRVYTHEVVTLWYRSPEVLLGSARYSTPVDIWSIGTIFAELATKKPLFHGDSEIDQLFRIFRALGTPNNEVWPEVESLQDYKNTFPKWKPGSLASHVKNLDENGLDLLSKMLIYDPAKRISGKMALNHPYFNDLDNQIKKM
Chain of Cyclin-dependent kinase 1/cyclin B1 (Homo sapiens) (P14635 whole entry, looked up): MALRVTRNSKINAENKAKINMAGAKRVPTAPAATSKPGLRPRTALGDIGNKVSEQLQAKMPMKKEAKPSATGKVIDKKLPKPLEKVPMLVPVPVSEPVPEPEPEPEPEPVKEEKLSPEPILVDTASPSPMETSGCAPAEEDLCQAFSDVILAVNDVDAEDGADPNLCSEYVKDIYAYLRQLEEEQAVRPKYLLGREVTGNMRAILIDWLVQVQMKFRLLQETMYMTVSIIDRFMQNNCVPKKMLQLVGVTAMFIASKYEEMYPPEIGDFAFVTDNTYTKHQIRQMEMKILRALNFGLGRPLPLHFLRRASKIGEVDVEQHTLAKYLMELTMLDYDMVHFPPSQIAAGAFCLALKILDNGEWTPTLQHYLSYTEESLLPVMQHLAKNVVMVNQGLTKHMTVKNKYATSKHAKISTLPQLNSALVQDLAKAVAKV

[4] = Volume of distribution at steady state in BALB/c mouse at 2 mg/kg, iv measured upto 24 hrs by LC/MS/MS analysis; type: ADME, organism-based; details: in vivo, read-out: Vdss
[5] = Clearance in Sprague-Dawley rat at 5 mg/kg, iv measured upto 24 hrs by LC/MS/MS analysis; type: ADME, organism-based; details: in vivo
[6] = Cmax in Sprague-Dawley rat at 5 mg/kg, iv measured upto 24 hrs by LC/MS/MS analysis; type: ADME, organism-based; parameters: route intravenous, dose 5 mg/kg, time <=24; details: in vivo
[7] = Cmax in BALB/c mouse at 2 mg/kg, iv measured upto 24 hrs by LC/MS/MS analysis; type: ADME, organism-based; parameters: route intravenous, dose 2 mg/kg, time <=24; details: in vivo
[8] = Tmax in Sprague-Dawley rat at 20 mg/kg, po measured upto 24 hrs by LC/MS/MS analysis; type: ADME, organism-based; details: in vivo
[9] = Tmax in BALB/c mouse at 2 mg/kg, iv measured upto 24 hrs by LC/MS/MS analysis; type: ADME, organism-based; details: in vivo
[10] = Half life in Sprague-Dawley rat at 5 mg/kg, iv measured upto 24 hrs by LC/MS/MS analysis; type: ADME, organism-based; details: in vivo
[11] = Half life in BALB/c mouse at 2 mg/kg, iv measured upto 24 hrs by LC/MS/MS analysis; type: ADME, organism-based; details: in vivo
[12] = Half life in BALB/c mouse at 10 mg/kg, po measured upto 24 hrs by LC/MS/MS analysis; type: ADME, organism-based; details: in vivo
[13] = AUC in Sprague-Dawley rat at 5 mg/kg, iv measured upto 24 hrs by LC/MS/MS analysis; type: ADME, organism-based; parameters: route intravenous, dose 5 mg/kg, time <=24; details: in vivo
[14] = Oral bioavailability in BALB/c mouse at 10 mg/kg measured upto 24 hrs by LC/MS/MS analysis; type: ADME, organism-based; details: in vivo
[15] = Dissociation constant, pKa of the compound by fast UV-spectrometric titration method; type: physicochemical
[16] = target: T1, Receptor-type tyrosine-protein kinase FLT3 (Homo sapiens, UniProt P36888); test: Inhibition of human FLT3 using EAIYAAPFAKKK as substrate incubated for 40 mins in presence of [gamma-33ATP] by scintillation counting based radiometry assay
T1 sequence (P36888 whole entry): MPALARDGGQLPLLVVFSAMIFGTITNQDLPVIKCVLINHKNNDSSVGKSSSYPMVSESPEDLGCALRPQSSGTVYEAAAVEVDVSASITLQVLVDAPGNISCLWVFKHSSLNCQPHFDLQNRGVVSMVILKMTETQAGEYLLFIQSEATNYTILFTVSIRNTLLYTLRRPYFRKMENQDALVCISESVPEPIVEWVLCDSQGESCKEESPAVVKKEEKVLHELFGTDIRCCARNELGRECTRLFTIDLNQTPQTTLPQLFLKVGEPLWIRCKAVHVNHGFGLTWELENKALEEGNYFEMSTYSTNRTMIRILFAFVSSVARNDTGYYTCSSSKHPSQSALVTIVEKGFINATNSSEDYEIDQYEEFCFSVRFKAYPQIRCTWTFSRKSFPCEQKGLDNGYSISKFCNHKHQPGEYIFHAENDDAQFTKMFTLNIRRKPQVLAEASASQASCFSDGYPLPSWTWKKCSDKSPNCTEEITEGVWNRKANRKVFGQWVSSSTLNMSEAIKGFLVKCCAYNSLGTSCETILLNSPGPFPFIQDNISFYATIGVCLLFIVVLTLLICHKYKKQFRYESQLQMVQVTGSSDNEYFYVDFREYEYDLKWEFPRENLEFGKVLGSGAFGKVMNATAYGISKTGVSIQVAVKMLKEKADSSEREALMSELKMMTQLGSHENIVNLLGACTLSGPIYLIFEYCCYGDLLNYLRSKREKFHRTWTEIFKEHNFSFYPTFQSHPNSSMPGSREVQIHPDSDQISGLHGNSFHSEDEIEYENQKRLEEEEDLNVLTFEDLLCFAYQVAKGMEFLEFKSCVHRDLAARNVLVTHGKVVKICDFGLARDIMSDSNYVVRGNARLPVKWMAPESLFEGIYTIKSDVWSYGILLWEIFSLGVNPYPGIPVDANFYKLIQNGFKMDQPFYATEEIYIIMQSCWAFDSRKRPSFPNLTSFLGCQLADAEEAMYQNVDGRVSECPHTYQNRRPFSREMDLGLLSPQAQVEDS

U-937 = test: Antiproliferative activity against human U937 cells assessed as growth inhibition incubated for 72 hrs by MTT assay; type: functional
MOLM-13 = test: Antiproliferative activity against human MOLM-13 cells assessed as growth inhibition incubated for 72 hrs by MTT assay; type: functional
MV4-11 [17] = test: Induction of apoptosis in human MV4-11 cells assessed as necrotic cells at 3 uM after 72 hrs by Annexin V FITC/PI staining based flow cytometry analysis (reference value: 0.23%); type: functional
MV4-11 [18] = test: Induction of cell cylce arrest in human MV4-11 cells assessed as accumulation of cells at sub G1 phase at 10 uM after 72 hrs by RNase A/propidium iodide staining based flow cytometry (reference value: 1.58%); type: functional
How it was run: (§1)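 MV4-11 cells were seeded at 8 × 10⁴, held overnight at 37 °C with 5% CO2, then treated 72 h at 3 or 10 µM against a DMSO diluent control. Pellets were fixed in 70% ethanol on ice for 15 min, then stained 1 h at room temperature with PI, 0.1 mg/mL RNase A and 0.05% Triton X-100. Sub-G1, G1, S and G2/M fractions were read by flow cytometry.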

MV4-11 [19] = test: Induction of cell cylce arrest in human MV4-11 cells assessed as accumulation of cells at S phase at 10 uM after 72 hrs by RNase A/propidium iodide staining based flow cytometry (reference value: 18.81%); type: functional; how it was run: as §1
[20] = target: Protein kinase C theta (Homo sapiens) (UniProt Q04759); test: Inhibition of PKC theta (unknown origin) assessed as residual activity at 1 uM relative to control
Chain of Protein kinase C theta (Homo sapiens) (Q04759 whole entry, looked up): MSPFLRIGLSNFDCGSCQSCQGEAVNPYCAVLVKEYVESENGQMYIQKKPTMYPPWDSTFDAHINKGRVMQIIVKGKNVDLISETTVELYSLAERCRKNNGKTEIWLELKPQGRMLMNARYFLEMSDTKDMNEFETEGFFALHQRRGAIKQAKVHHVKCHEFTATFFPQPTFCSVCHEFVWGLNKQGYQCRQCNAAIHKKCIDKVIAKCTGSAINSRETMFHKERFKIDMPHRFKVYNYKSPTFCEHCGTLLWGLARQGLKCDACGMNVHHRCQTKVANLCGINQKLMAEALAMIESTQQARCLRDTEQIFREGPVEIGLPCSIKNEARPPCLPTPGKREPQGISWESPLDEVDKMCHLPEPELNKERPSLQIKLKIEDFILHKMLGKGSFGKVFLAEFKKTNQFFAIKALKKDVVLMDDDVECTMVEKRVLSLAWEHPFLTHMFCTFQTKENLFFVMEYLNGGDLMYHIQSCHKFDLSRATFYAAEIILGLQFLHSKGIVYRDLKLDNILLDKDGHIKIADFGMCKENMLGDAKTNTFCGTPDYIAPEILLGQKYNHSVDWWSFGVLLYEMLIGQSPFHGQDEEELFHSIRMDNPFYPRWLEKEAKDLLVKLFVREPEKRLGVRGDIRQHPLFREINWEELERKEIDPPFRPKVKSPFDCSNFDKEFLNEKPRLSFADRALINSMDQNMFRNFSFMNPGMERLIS

CDK8/Cyclin C = CDK8/Cyclin C (Homo sapiens, UniProt P49336); test: Inhibition of CDK8/Cyclin C (unknown origin) using RBER-CHKtide as substrate in presence of [33P]gammaATP incubated for 60 mins by microplate scintillation counter analysis
Chain of CDK8/Cyclin C (P49336 whole entry): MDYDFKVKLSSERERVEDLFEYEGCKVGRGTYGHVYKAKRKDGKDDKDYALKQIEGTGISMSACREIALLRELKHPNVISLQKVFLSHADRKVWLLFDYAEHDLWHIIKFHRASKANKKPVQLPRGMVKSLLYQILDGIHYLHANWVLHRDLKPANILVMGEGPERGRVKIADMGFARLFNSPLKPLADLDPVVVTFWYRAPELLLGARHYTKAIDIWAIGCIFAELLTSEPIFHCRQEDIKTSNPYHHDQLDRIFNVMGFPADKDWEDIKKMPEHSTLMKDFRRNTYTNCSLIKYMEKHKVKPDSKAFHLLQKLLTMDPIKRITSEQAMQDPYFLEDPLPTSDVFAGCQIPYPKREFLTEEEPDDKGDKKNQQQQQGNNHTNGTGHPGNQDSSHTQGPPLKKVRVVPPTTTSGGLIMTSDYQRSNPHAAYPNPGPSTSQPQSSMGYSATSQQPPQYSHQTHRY
Chain of CDK8/Cyclin C (P24863 whole entry, further chain): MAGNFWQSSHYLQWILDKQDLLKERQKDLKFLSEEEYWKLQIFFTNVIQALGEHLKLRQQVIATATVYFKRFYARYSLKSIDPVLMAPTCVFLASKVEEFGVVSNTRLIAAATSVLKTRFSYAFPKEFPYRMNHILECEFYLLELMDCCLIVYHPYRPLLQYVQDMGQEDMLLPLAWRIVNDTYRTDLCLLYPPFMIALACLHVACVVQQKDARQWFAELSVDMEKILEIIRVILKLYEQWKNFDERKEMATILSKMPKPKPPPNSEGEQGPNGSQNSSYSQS

GI50 (MV4-11 [1]): 600 nM
Activity [2]: 61%
Activity [3]: 61%
Vd [4]: 1.24 L/kg
clearance [5]: 23.8 mL/min/kg
Cmax [6]: 9.36 µM
Cmax [7]: 4.16 µM
Tmax [8]: 4 h
Tmax [9]: 3 min
half-life [10]: 1.45 h
half-life [11]: 0.37 h
half-life [12]: 3.44 h
AUC at 24 h [13]: 8.92 µM·h
bioavailability [14]: 33%
pKa [15]: 5.27
Ki [16]: 242 nM
GI50 (U-937): 4880 nM
GI50 (MOLM-13): 5110 nM
Activity [20]: 61%
Ki (CDK8/Cyclin C): 9 nM
Structure (SMILES): Nc1ncc(-c2cc3ccccc3o2)c(N2CCC3(CCNC3=O)CC2)c1Cl
Activity (MV4-11 [17]): 0.42%
Activity (MV4-11 [18]): 4.89%
Activity (MV4-11 [19]): 1.8%

Reference: ChEMBL document CHEMBL4811251 (Eur J Med Chem, 2021)
